In ChEMBL document CHEMBL3877303 (J Med Chem, 2017):
One block for each molecule: values may come before it. Active and inactive are the calls of the source. The rule behind the calls is not given here.

Legend:
[1] = test system: BaF3; test: Inhibition of BCR/ABL p210 fusion protein F317I mutant (unknown origin) expressed in BAF3 cells assessed as growth inhibition measured after 72 hrs by CellTiter-Glo or CCK8 assay; format: cell-based; conditions: Homo sapiens
Method in brief: (§1)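 BaF3 lines were made by retroviral transduction with kinase-fusion MSCV vectors packaged in HEK293T cells. Cells were selected with puromycin for 48 h, then selected again without IL-3 so growth depends on the introduced kinase. […] They were seeded at 1 to 2.5×10^4 cells/mL with compound dilutions and incubated 72 h. Viability was read by CellTiter-Glo luminescence or CCK-8 absorbance (450/655 nm), normalized to DMSO control; GI50 was curve-fitted from triplicate tests.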

[2] = test system: GIST882; test: Induction of apoptosis in human GIST882 cells assessed as cleavage of PARP at 0.1 to 3 uM by Western blot analysis; format: functional, cell-based
Method in brief: (§2)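 Cells were treated with DMSO or serially diluted compound for the indicated periods. They were washed in ice-cold PBS and lysed in RIPA buffer with protease/phosphatase inhibitors, and protein was quantified by BCA. Lysates were resolved by SDS-PAGE, transferred to PVDF and blocked in 5% milk/TBST. Blots were probed for PARP and caspase-3, with β-actin as loading control, and detected by ECL.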

[3] = AUC (0 to infinity) in Sprague-Dawley rat at 10 mg/kg, po; format: ADME, organism-based; design: dose 10 mg/kg, time infinity, route oral; conditions: in vivo
Method in brief: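 Male Sprague-Dawley rats aged six to eight weeks were fasted overnight and then dosed iv or orally. Blood (~0.2 mL) was drawn from the jugular vein into heparin and kept on ice. Sampling was at 1 min to 8 h for iv and 5 min to 24 h for oral. Plasma was separated by centrifugation at 2-8 °C and stored at -80 °C until analysis.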

[4] = test system: Mast/stem cell growth factor receptor Kit (Homo sapiens), P10721 [V559D]; test: Inhibition of Tel-fused c-KIT V559D mutant (unknown origin) expressed in BAF3 cells assessed as growth inhibition measured after 72 hrs by CellTiter-Glo or CCK8 assay; format: cell-based; method in brief: as §1
Sequence of Mast/stem cell growth factor receptor Kit (Homo sapiens), P10721 [V559D] (P10721 whole entry V559D, the tested form may be a part): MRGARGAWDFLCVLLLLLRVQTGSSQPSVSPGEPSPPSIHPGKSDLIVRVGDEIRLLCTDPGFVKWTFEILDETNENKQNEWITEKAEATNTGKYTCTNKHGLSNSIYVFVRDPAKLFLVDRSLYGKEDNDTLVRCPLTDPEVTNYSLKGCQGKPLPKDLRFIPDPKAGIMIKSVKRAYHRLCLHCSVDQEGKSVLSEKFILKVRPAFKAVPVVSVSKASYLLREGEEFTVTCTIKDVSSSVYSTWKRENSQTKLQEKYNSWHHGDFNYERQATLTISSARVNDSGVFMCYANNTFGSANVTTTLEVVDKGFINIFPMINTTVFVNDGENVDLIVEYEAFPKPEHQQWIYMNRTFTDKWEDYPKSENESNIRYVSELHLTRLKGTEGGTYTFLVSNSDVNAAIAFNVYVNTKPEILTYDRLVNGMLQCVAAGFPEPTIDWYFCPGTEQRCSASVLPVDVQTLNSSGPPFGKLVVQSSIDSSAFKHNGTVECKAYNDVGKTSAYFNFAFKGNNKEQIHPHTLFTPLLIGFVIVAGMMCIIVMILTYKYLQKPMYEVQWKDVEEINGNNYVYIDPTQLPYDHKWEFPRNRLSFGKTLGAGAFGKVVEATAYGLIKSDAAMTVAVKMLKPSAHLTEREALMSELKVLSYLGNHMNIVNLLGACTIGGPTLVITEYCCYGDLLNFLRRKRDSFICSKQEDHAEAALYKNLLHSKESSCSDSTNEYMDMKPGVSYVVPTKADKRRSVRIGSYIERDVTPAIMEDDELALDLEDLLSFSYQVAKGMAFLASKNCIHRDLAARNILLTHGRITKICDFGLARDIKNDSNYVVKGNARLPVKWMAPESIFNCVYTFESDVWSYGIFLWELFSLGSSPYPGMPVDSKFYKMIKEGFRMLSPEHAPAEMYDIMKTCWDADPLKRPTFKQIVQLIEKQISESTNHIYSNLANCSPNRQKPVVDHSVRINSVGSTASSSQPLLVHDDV

[5] = Mean residence time (0 to t) in Sprague-Dawley rat at 10 mg/kg, po; format: ADME, organism-based; conditions: in vivo
Method in brief: (§3)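 Male Sprague-Dawley rats, 6-8 weeks old, fasted overnight, dosed iv or po. Jugular vein blood (~0.2 mL, heparin) sampled at 1 min to 8 h (iv) or 5 min to 24 h (po). Plasma separated by centrifugation at 2-8 °C and stored at -80 °C before analysis.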

[6] = Antiproliferative activity against human KU812 cells measured after 72 hrs by CellTiter-Glo or CCK8 assay; format: functional; conditions: KU812, 72 h
[7] = Anticancer activity against human GISTT1 cells xenografted in nu/nu mouse assessed as tumor weight at 50 mg/kg, po administered daily via oral gavage measured 21 days post compound treatment (reference value: 2.86 g)
[8] = biological target: T1, Mast/stem cell growth factor receptor Kit (Homo sapiens, UniProt P10721); test: Inhibition of recombinant C-terminal polyhistidine-tagged human c-KIT expressed in mammalian expression system using Tyr 06 peptide as substrate measured after 1hr by FRET based Z'Lyte assay
T1 sequence (P10721 whole entry): as the sequence (P10721 whole entry V559D, the tested form may be a part) above, with D559V counted along it

[9] = test system: MEG-01; test: Induction of apoptosis in human MEG01 cells assessed as cleavage of PARP at 0.1 to 3 uM by Western blot analysis; format: functional, cell-based; method in brief: as §2
[10] = biological target: T1, Mast/stem cell growth factor receptor Kit; test: Inhibition of c-KIT mediated signaling pathways assessed as reduction in Stat3/5 phosphorylation at Y705/Y694 in human GISTT1 cells at 0.03 to 10 uM measured after 2 hrs by immunoblotting; format: cell-based
Method in brief: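 GIST-T1 cells treated with DMSO or serially diluted compound for 2 h. Cells lysed in RIPA buffer with protease/phosphatase inhibitors, protein quantified by BCA, SDS-PAGE, PVDF transfer, milk block, primary/secondary antibodies, ECL detection; beta-actin loading control.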

[11] = test system: Mus musculus; test: Toxicity in nu/nu mouse xenografted with human K562 cells assessed as change in body weight at 25 to 100 mg/kg/day administered via oral gavage measured after 28 days; format: organism-based; conditions: in vivo, 672 h
Method in brief: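 Female nu/nu mice given 10 million K562 cells in PBS/Matrigel (1:1) subcutaneously into the right flank. Once tumors reached 200 to 400 mm³, mice were randomized into groups of 4 or 5 and dosed daily by oral gavage in 0.5% methylcellulose/0.4% Tween80 in water, or vehicle, for 28 days. Body weight measured and expressed relative to initial; mean ± SEM.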

[12] = test system: K562; test: Induction of apoptosis in human K562 cells assessed as cleavage of PARP at 0.1 to 3 uM by Western blot analysis; format: functional, cell-based; method in brief: as §2
[13] = Tmax in Sprague-Dawley rat at 10 mg/kg, po; format: ADME, organism-based; conditions: in vivo; method in brief: as §3
[14] = biological target: T2, BCR/ABL p210 fusion protein (Homo sapiens, UniProt A1Z199); test: Inhibition of BCR/ABL p210 fusion protein mediated signaling pathways assessed as reduction in Stat5 phosphorylation at Y694 in human MEG01 cells at 0.01 to 3 uM measured after 2 hrs by immunoblotting; format: cell-based; conditions: MEG-01
T2 sequence (A1Z199 1-97): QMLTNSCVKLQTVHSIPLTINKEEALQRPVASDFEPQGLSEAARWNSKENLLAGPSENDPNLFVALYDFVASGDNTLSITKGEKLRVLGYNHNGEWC
Method in brief: (§4)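 After an ice-cold PBS wash, cells were lysed in RIPA buffer (50 mM Tris pH 8.0) with protease and phosphatase inhibitors, and protein was quantified by BCA. Lysates were run on SDS-PAGE, transferred to PVDF and blocked in 5% milk/TBST. Phospho- and total proteins were probed by immunoblot with ECL detection; β-actin served as loading control.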

[15] = biological target: T1, Mast/stem cell growth factor receptor Kit; test: Inhibition of c-KIT mediated signaling pathways assessed as reduction in ERK1/2 phosphorylation at T202/Y204 in human GIST882 cells at 0.03 to 10 uM measured after 2 hrs by immunoblotting; format: cell-based; method in brief: as §4
[16] = biological target: T1, Mast/stem cell growth factor receptor Kit; test: Inhibition of c-KIT autophosphorylation at Y719 in human GIST882 cells at 0.01 to 3 uM measured after 2 hrs by immunoblotting; format: cell-based; method in brief: as §4
[17] = test system: Mast/stem cell growth factor receptor Kit (Homo sapiens), P10721 [V559D,V654A]; test: Inhibition of Tel-fused c-KIT V559D/V654A double mutant (unknown origin) expressed in BAF3 cells assessed as growth inhibition measured after 72 hrs by CellTiter-Glo or CCK8 assay; format: cell-based; method in brief: as §1
Sequence of Mast/stem cell growth factor receptor Kit (Homo sapiens), P10721 [V559D,V654A] (P10721 whole entry V559D/V654A, the tested form may be a part): as the sequence (P10721 whole entry V559D, the tested form may be a part) above, with V654A counted along it

[18] = biological target: T2, BCR/ABL p210 fusion protein; test: Inhibition of BCR/ABL p210 fusion protein mediated signaling pathways assessed as reduction in CrkL phosphorylation at Y207 in human MEG01 cells at 0.01 to 3 uM measured after 2 hrs by immunoblotting; format: cell-based; conditions: MEG-01; method in brief: as §4
[19] = test system: KU812 cell line; test: Induction of apoptosis in human KU812 cells assessed as increase in cleaved caspase-3 level at 0.1 to 3 uM by Western blot analysis; format: functional, cell-based; method in brief: as §2
[20] = biological target: T1, Mast/stem cell growth factor receptor Kit; conditions: 1 uM
[21] = biological target: T1, Mast/stem cell growth factor receptor Kit; conditions: GISTT1, 1 uM
[22] = biological target: T1, Mast/stem cell growth factor receptor Kit; conditions: GISTT1, 1 uM; remark: listed apart in the source
[23] = biological target: T1, Mast/stem cell growth factor receptor Kit; conditions: GISTT1, 1 uM; remark: listed apart in the source

GI50 [1]: 0.49 µM | AUC(0-inf) [3]: 2430 ng·h/mL | GI50 [4]: 0.078 µM | MRT last [5]: 5.75 h | IC50 [8]: 0.075 µM | inhibition [10]: Active | Tmax [13]: 6 h | inhibition [14]: Active | inhibition [15]: Active | inhibition [16]: Active | GI50 [17]: 2.87 µM | inhibition [18]: Active
SMILES: Cc1ccc(C(=O)N2CCC(Oc3cc(NC(=O)c4ccc(CN5CCN(C)CC5)c(C(F)(F)F)c4)ccc3C)CC2)cn1
Activity [2]: Active | GI50 [6]: 0.056 µM | Activity [7]: 2.19 g | Activity [9]: Active | Activity [11]: Non-Toxic | Activity [12]: Active | Activity [19]: Active

inhibition [20]: Active | inhibition [21]: Active | inhibition [22]: Active | inhibition [23]: Active
SMILES: Cc1ccc(NC(=O)c2ccc(CN3CCN(C)CC3)cc2)cc1Nc1nccc(-c2cccnc2)n1 [IMATINIB]
